# Laboratory results published in ChEMBL document CHEMBL4190394, “Discovery of Novel Pazopanib-Based HDAC and VEGFR Dual Inhibitors Targeting Cancer Epigenetics and Angiogenesis Simultaneously” (J Med Chem, 2018).
# Activity calls are given as the source filed them. The rule behind the calls is not given here.
# Legend:
# MOLT-4 = test: Antiproliferative activity against human MOLT4 cells after 72 hrs by MTT assay; format: functional, cell-based; settings: MOLT-4, 72 h
# Mus musculus [1] = test: Toxicity in nu BALB/c mouse xenografted with human HT-29 cells assessed as reduction in body weight at 50 mg/kg , po administered for 25 consecutive days measured every day during compound dosing; format: organism-based; settings: in vivo
# [2] = AUC (0 to t) in Sprague-Dawley rat at 2 mg/kg, iv by LC-MS/MS analysis; format: ADME, organism-based; settings: in vivo
# Outline: (§1)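 Sprague–Dawley rats (N = 6) dosed with the hydrochloride salt, 2 mg/kg IV or 10 mg/kg PO. Jugular vein blood drawn at set time points and kept on ice. Plasma separated by centrifugation, stored at -80 °C, and quantified by LC-MS/MS.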
# Histone deacetylase 1 = Histone deacetylase 1 (Homo sapiens, UniProt Q13547); test: Inhibition of HDAC1 (unknown origin) using fluorogenic substrate preincubated for 5 mins followed by substrate addition measured after 30 mins by fluorescence-based assay
# Histone deacetylase = format: protein assay, Homo sapiens
# KG-1 = test: Antiproliferative activity against human KG1 cells after 72 hrs by MTT assay; format: functional, cell-based; settings: KG-1, 72 h
# ACHN = test: Antiproliferative activity against human ACHN cells after 72 hrs by MTT assay; format: functional, cell-based
# HEL = test: Antiproliferative activity against human HEL cells after 72 hrs by MTT assay; format: functional, cell-based
# [3] = Tmax in Sprague-Dawley rat at 2 mg/kg, iv by LC-MS/MS analysis; format: ADME, organism-based; settings: in vivo; outline: as §1
# [4] = MRT (0 to t) in Sprague-Dawley rat at 10 mg/kg, po by LC-MS/MS analysis; format: ADME, organism-based; settings: in vivo; outline: as §1
# HT-1080 = test: Antiproliferative activity against human HT1080 cells after 72 hrs by MTT assay; format: functional, cell-based; settings: HT-1080, 72 h
# [5] = biological target: Fibroblast growth factor receptor 1 (Homo sapiens, UniProt P11362); test: Inhibition of FGFR1 (unknown origin) after 40 mins by kinase-Glo assay
# HT-29 [6] = test: Antiproliferative activity against human HT-29 cells after 72 hrs by MTT assay; format: functional, cell-based; settings: HT-29, 72 h
# [7] = Tmax in Sprague-Dawley rat at 10 mg/kg, po by LC-MS/MS analysis; format: ADME, organism-based; settings: in vivo; outline: as §1
# [8] = Apparent volume of distribution in Sprague-Dawley rat at 2 mg/kg, iv by LC-MS/MS analysis; format: ADME, organism-based; settings: in vivo, read-out: Vz; outline: as §1
# [9] = Clearance in Sprague-Dawley rat at 2 mg/kg, iv by LC-MS/MS analysis; format: ADME, organism-based; settings: in vivo; outline: as §1
# Histone deacetylase 2 = Histone deacetylase 2 (Homo sapiens, UniProt Q92769)
# Histone deacetylase 3 = Histone deacetylase 3 (Homo sapiens, UniProt O15379)
# HeLa = test: Antiproliferative activity against human HeLa cells after 72 hrs by MTT assay; format: functional, cell-based
# [10] = biological target: Vascular endothelial growth factor receptor 1 (Homo sapiens, UniProt P17948); test: Inhibition of VEGFR-1 (unknown origin) after 40 mins by kinase-Glo assay
# Outline: (§2)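 Kinase-Glo luminescent assay run by a contract lab. Compound, kinase, substrate and ATP diluted in kinase buffer and incubated 40 min at room temperature. IC50 obtained by nonlinear regression of normalized dose–response.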
# [11] = biological target: Vascular endothelial growth factor receptor 3 (Homo sapiens, UniProt P35916); test: Inhibition of VEGFR-3 (unknown origin) after 40 mins by kinase-Glo assay
# [12] = biological target: Platelet-derived growth factor receptor beta (Homo sapiens, UniProt P09619); test: Inhibition of PDGFRbeta (unknown origin) after 40 mins by kinase-Glo assay; outline: as §2
# HT-29 [13] = test: Antitumor activity against human HT-29 cells xenografted in BALB/c nu mouse assessed as tumor growth level at 50 mg/kg, po administered for 25 consecutive days measured every 3 days during compound dosing relative to control; format: functional
# Outline: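 HT-29 cells (1×10^7) implanted s.c. in right flank of male BALB/c-nu mice aged 5–6 weeks. At about 100 mm³ (day 10), mice randomized 6 per group and dosed orally for 25 consecutive days. Controls received PBS with 5% DMSO. T/C is mean RTV (Vt/V0) treated over control. TGI taken from final tumor weights. Student's two-tailed t test.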
# [14] = Half life in Sprague-Dawley rat at 10 mg/kg, po by LC-MS/MS analysis; format: ADME, organism-based; settings: in vivo; outline: as §1
# Mus musculus [15] = test: Hepatotoxicity in nu BALB/c mouse xenografted with human HT-29 cells at 50 mg/kg , po administered for 25 consecutive days by macroscopic analysis; format: toxicity, organism-based; settings: in vivo
# Outline: (§3)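 HT-29 xenografted male BALB/c-nu mice dosed orally for 25 days, with PBS (5% DMSO) controls. After treatment mice were sacrificed and dissected, and internal organ injury was examined macroscopically.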
# [16] = biological target: T1, Vascular endothelial growth factor receptor 2 (Homo sapiens, UniProt P35968); test: Inhibition of VEGFR-2 (unknown origin) after 40 mins by kinase-Glo assay; outline: as §2
# [17] = Cmax in Sprague-Dawley rat at 2 mg/kg, iv by LC-MS/MS analysis; format: ADME, organism-based; design: dose 2 mg/kg, route intravenous; settings: in vivo; outline: as §1
# Thoracic aorta = test: Antiangiogenic activity in Sprague-Dawley rat thoracic aorta ring assessed as reduction in micro-vessel growth at 5 uM treated every day for 6 days by matrigel-based inverted microscopic analysis relative to control; format: functional, tissue-based
# Outline: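 Aortas taken from 4–6-week-old Sprague–Dawley rats, cut into 1-mm rings and embedded in Matrigel. Rings held 30 min at 37 °C, 5% CO2, then treated daily for 6 days with compound or 0.5% DMSO vehicle. Microvessel outgrowth photographed on day 7 at ×200. Three independent experiments.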
# Mus musculus [18] = test: Toxicity in nu BALB/c mouse spleen xenografted with human HT-29 cells at 50 mg/kg , po administered for 25 consecutive days by macroscopic analysis; format: organism-based; settings: in vivo; outline: as §3
# [19] = biological target: Histone deacetylase 1/2/3 (Homo sapiens) (UniProt Q13547+O15379+Q92769); settings: HeLa, at 1 µM
# [20] = biological target: Macrophage colony-stimulating factor 1 receptor (Homo sapiens, UniProt P07333); test: Inhibition of C-fms (unknown origin) after 40 mins by kinase-Glo assay
# [21] = biological target: T1, Vascular endothelial growth factor receptor 2; test: Inhibition of VEGFR-2 (unknown origin) at 0.2 uM after 40 mins by kinase-Glo assay relative to control
# Outline: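 VEGFR-2 tested at a single 200 nM concentration in a Kinase-Glo assay. Compound, kinase, substrate and ATP incubated 40 min at room temperature, then Kinase-Glo reagent added for 15 min and luminescence read. Inhibition rate reported. Replicates n ≥ 2.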
# MDA-MB-231 = test: Antiproliferative activity against human MDA-MB-231 cells after 72 hrs by MTT assay; format: functional, cell-based; settings: MDA-MB-231, 72 h
# [22] = MRT (0 to t) in Sprague-Dawley rat at 2 mg/kg, iv by LC-MS/MS analysis; format: ADME, organism-based; settings: in vivo; outline: as §1
# T1 sequence (P35968 whole entry): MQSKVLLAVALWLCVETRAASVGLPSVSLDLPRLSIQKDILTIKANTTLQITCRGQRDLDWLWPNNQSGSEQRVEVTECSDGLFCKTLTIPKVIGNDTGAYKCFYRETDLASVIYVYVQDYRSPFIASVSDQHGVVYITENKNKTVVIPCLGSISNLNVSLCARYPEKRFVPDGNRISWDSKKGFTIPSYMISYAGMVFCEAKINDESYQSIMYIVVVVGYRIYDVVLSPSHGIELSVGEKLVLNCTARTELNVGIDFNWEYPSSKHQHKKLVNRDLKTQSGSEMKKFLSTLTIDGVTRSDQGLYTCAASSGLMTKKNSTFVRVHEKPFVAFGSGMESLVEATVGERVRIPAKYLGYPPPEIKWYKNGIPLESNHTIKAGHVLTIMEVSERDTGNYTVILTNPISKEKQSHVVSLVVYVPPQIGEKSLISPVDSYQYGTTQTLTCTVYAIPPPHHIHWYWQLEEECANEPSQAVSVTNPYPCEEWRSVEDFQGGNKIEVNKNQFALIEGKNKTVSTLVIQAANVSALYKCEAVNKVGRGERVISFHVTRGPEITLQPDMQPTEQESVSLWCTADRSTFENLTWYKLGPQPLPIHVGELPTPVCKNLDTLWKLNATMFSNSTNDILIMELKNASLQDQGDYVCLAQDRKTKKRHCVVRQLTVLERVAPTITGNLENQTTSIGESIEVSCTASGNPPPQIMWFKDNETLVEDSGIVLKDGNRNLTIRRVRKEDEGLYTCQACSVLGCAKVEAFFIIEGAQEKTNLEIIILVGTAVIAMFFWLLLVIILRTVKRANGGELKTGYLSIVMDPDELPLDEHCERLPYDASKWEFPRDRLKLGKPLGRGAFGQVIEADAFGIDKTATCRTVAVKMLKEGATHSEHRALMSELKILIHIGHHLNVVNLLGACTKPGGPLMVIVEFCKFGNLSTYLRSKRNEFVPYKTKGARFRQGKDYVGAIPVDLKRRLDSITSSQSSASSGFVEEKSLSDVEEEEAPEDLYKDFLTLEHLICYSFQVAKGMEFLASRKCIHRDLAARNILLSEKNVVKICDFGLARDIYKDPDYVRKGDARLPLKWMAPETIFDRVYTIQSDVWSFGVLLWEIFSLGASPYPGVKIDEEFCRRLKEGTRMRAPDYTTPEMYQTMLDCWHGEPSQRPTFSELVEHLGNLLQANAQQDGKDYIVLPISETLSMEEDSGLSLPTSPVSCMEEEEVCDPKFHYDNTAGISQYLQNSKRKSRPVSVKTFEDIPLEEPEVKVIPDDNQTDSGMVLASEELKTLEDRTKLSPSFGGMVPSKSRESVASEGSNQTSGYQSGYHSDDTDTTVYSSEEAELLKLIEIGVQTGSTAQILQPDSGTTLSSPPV
# Chain of Histone deacetylase 1 (Q13547 whole entry): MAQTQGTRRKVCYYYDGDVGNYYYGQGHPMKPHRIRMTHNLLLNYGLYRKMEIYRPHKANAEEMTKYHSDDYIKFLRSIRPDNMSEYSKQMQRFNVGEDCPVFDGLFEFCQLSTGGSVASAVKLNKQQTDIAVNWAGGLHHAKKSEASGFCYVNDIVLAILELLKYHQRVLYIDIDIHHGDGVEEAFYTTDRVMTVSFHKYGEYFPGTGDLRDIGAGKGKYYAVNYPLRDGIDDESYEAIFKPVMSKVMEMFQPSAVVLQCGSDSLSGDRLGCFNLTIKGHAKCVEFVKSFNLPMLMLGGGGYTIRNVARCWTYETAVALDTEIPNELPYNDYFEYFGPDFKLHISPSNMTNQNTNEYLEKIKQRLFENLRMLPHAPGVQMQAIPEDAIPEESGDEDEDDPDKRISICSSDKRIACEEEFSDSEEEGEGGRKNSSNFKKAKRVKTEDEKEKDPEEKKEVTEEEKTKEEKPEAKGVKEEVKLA
# Chain of Histone deacetylase 2 (Q92769 whole entry): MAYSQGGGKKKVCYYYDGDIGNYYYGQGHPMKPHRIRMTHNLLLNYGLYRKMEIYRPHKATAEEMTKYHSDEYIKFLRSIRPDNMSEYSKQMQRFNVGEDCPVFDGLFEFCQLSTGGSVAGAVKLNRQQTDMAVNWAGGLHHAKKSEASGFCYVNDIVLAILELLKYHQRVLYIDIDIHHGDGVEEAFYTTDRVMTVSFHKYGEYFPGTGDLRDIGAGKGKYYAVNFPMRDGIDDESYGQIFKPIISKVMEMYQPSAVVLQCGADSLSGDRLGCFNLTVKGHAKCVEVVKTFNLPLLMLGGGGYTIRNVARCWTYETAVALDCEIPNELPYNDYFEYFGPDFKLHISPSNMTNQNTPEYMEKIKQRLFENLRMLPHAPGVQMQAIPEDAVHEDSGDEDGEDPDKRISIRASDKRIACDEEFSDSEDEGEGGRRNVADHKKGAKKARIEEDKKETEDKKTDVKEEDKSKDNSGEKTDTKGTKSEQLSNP
# Chain of Fibroblast growth factor receptor 1 (P11362 whole entry): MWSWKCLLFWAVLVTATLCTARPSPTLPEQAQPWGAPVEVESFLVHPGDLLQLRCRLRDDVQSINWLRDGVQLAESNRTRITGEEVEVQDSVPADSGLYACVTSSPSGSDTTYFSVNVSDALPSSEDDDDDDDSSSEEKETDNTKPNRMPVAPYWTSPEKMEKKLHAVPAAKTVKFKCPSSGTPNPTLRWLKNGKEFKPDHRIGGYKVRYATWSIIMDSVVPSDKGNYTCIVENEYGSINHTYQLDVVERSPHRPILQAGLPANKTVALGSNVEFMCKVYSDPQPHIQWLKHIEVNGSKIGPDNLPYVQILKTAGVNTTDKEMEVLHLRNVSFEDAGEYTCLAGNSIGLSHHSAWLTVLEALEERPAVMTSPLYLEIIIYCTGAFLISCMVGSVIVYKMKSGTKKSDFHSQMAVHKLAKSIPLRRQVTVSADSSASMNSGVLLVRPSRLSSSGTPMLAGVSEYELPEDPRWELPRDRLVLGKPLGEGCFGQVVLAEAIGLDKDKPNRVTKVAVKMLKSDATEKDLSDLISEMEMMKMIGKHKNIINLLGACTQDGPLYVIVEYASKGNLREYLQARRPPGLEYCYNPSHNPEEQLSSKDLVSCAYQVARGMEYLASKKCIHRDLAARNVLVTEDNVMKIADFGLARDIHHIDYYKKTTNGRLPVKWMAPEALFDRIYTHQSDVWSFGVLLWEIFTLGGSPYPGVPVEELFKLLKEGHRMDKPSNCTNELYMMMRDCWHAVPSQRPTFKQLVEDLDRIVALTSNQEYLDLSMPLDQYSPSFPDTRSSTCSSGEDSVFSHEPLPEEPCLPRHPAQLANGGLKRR
# Chain of Vascular endothelial growth factor receptor 1 (P17948 whole entry): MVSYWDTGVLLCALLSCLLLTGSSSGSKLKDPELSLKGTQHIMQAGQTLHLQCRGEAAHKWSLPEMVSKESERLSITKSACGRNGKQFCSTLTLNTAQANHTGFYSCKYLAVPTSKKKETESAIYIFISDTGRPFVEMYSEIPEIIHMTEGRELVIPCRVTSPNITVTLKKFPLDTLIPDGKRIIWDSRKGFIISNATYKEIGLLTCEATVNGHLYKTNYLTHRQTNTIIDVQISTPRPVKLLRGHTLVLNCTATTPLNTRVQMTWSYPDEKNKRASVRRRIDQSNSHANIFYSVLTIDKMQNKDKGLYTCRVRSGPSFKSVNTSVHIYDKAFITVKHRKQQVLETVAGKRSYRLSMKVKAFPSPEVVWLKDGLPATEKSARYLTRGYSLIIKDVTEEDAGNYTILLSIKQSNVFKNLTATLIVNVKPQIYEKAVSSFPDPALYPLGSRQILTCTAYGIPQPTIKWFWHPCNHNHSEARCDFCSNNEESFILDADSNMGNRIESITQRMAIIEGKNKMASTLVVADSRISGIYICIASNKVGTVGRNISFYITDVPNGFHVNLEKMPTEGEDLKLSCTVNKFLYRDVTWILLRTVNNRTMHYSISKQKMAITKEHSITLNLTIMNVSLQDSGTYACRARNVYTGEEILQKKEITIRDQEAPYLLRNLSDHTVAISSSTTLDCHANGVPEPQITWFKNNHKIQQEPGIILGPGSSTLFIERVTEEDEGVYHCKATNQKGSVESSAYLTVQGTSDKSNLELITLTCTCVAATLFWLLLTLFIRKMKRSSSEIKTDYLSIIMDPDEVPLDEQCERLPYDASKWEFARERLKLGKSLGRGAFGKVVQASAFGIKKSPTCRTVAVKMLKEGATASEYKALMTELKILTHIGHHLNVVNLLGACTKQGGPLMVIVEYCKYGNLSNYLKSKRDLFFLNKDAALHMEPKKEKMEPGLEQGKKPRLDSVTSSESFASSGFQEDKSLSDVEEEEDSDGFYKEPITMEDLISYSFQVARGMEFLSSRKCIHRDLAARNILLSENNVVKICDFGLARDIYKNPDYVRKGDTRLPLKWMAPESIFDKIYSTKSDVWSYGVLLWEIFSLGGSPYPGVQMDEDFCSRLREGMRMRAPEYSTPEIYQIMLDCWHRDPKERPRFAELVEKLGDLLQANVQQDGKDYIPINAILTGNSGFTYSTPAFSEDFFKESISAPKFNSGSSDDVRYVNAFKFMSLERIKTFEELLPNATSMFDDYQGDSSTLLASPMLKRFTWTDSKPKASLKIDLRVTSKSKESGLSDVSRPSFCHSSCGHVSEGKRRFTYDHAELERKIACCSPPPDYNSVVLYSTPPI
# Chain of Histone deacetylase 3 (O15379 whole entry): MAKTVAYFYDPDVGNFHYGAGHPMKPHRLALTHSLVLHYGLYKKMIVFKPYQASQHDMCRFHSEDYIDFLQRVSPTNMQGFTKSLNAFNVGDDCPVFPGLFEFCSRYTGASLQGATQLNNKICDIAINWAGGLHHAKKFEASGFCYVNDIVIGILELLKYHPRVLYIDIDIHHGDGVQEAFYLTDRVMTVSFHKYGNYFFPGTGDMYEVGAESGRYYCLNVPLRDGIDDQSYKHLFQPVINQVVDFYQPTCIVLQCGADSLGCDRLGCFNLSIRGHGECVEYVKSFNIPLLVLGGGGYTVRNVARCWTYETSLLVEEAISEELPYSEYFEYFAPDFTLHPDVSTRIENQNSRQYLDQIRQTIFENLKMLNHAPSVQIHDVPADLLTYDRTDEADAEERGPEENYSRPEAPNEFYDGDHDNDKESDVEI
structure (smiles),measurement,setting,value
Cc1c2ccc(N(C)c3ccnc(Nc4ccc(C(=O)Nc5ccccc5N)cc4)n3)cc2nn1C,IC50,MOLT-4,940 nM
same,Activity,Mus musculus [1],Non-Toxic
same,AUC(0-t),[2],2380 ng·h/mL
same,IC50,Histone deacetylase 1,590 nM
same,IC50,Histone deacetylase,4600 nM
same,IC50,KG-1,670 nM
same,IC50,ACHN,> 5000 nM
same,IC50,HEL,1520 nM
same,Tmax,[3],4.8 min
same,MRT last,[4],2.54 h
same,IC50,HT-1080,> 5000 nM
same,IC50,[5],192 nM
same,IC50,HT-29 [6],1070 nM
same,Tmax,[7],0.5 h
same,Vd,[8],2.06 L/kg
same,clearance,[9],14.6 mL/min/kg
same,IC50,Histone deacetylase 2,910 nM
same,IC50,Histone deacetylase 3,430 nM
same,IC50,HeLa,1710 nM
same,IC50,[10],22 nM
same,IC50,[11],46 nM
same,IC50,[12],88 nM
same,T/C,HT-29 [13],65%
same,half-life,[14],2.1 h
same,Activity,Mus musculus [15],Non-Toxic
same,IC50,[16],37 nM
same,Cmax,[17],2780 ng/mL
same,Activity,Thoracic aorta,Active
same,Activity,Mus musculus [18],Non-Toxic
same,inhibition,[19],Active
same,IC50,[20],351 nM
same,inhibition,[21],100%
same,IC50,MDA-MB-231,3740 nM
same,MRT last,[22],1.13 h
